ChEMBL document CHEMBL4152384, “Pyrtriazoles, a Novel Class of Store-Operated Calcium Entry Modulators: Discovery, Biological Profiling, and in Vivo Proof-of-Concept Efficacy in Acute Pancreatitis” (J Med Chem, 2018)
Active and inactive are the calls of the source. The rule behind the calls is not given here.

Key:
[1] = molecular target: T1, Short transient receptor potential channel 1 & 3/Stromal interaction molecule 1/Calcium release-activated calcium channel protein 1 (Homo sapiens) (UniProt Q96D31+Q13507+Q13586+P48995); assay: (§1) Modulation of TRPC1/TRPC3/STIM1/Orai1 in HEK cells assessed as induction of store-operated calcium entry by measuring residual activity at 10 uM preincubated for 30 mins followed by tBhQ-mediated Ca2+ depletion and Ca2+ re-addition to extracellular solution measured for 600 secs by Fluo-4 AM-based fluorometric assay relative to control; format: cell-based
T1 sequence (P48995 whole entry partner): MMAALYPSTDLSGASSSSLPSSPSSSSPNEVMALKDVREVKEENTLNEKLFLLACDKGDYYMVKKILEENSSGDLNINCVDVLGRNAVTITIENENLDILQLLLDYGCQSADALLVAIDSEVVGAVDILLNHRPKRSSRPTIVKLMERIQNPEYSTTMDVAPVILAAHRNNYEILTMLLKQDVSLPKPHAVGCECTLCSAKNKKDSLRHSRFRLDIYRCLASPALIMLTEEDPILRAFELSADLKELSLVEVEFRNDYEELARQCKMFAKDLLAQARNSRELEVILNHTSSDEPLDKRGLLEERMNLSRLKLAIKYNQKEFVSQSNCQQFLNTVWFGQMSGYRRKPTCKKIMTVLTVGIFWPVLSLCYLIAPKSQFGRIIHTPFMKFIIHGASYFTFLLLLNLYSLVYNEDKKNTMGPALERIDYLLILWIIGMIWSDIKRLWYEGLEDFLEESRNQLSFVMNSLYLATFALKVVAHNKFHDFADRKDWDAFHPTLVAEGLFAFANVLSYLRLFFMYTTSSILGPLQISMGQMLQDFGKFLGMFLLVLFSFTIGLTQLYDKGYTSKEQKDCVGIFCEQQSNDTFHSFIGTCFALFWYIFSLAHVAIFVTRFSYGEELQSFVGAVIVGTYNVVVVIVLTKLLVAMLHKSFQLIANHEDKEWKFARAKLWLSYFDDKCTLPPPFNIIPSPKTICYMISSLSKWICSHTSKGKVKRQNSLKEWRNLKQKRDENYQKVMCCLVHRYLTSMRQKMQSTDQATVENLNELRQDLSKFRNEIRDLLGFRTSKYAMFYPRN
T1 sequence (Q13507 whole entry partner): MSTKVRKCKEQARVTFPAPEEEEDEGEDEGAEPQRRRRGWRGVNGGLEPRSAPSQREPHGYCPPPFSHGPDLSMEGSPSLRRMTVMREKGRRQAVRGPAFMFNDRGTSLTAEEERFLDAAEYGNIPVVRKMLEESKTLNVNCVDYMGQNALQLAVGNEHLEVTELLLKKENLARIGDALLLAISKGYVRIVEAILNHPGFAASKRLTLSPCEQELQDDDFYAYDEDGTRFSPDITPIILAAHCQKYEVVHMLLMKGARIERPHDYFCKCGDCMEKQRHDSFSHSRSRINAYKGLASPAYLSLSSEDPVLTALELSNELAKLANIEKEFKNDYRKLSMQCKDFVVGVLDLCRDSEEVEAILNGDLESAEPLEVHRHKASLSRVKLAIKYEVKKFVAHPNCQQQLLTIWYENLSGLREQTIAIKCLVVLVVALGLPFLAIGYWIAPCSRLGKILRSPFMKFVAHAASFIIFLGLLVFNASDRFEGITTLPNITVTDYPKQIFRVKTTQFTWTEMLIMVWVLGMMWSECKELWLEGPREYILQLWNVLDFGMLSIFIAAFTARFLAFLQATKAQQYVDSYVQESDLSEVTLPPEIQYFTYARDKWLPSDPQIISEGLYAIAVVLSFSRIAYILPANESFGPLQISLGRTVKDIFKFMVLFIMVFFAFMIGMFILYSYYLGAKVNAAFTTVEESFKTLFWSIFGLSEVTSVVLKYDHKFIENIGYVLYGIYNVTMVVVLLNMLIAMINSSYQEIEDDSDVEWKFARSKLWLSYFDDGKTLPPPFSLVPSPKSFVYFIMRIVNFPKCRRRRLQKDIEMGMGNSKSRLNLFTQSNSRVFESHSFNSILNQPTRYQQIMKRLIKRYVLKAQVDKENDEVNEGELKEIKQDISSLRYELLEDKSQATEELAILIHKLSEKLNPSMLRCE
T1 sequence (Q13586 23-685 partner limits assumed): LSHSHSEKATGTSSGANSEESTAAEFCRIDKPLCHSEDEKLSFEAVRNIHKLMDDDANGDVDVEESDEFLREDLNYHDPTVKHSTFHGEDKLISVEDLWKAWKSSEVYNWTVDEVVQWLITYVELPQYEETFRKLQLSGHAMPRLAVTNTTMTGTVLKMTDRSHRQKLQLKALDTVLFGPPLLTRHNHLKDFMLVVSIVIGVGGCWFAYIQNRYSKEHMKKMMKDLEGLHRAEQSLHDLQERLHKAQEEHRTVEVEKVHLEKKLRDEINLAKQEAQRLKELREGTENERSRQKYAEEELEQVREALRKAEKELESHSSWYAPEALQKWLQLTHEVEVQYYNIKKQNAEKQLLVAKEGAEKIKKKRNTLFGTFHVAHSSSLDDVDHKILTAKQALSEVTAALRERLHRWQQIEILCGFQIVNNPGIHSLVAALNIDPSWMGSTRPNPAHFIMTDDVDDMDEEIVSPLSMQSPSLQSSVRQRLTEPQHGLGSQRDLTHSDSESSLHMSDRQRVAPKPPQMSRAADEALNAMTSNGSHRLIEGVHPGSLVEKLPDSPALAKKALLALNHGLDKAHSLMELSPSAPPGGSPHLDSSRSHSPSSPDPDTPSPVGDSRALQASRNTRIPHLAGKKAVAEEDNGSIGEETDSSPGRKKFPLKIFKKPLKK
T1 sequence (Q96D31 whole entry): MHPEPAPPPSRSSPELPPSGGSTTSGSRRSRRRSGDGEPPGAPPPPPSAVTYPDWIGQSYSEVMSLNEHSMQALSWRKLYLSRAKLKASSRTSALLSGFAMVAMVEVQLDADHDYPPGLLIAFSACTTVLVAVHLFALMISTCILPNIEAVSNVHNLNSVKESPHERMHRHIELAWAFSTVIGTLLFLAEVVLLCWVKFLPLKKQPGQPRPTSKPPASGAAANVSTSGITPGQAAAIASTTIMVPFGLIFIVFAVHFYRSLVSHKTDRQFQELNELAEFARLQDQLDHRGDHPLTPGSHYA

Jurkat [2] = assay: as §1, with “Induction” for “Modulation”, “store-operated calcium entry” for “TRPC1/TRPC3/STIM1/Orai1”, “human Jurkat” for “HEK”; format: cell-based
[3] = molecular target: T2, Stromal interaction molecule 1 & 2/Calcium release-activated calcium channel protein 1 (Mus musculus) (UniProt Q8BWG9+P70302+P83093); assay: as §1, with “STIM1/STIM2/Orai1” for “TRPC1/TRPC3/STIM1/Orai1”, “mouse BV2” for “HEK”; format: cell-based
[4] = Cytotoxicity against HEK cells assessed as cell viability at 10 uM by MTT assay relative to control; format: cell-based; settings: human, read-out: Activity
Procedure, shortened: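 Hek cells treated 24 h with compound at 10 μM; viability determined by MTT assay.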

[5] = molecular target: Transient receptor potential cation channel subfamily M member 8 (Homo sapiens) (UniProt Q7Z2W7); assay: Antagonist activity at TRPM8 (unknown origin) expressed in HEK cells assessed as inhibition of menthol -mediated calcium increase at 10 uM by fura-2-based assay; format: cell-based
Chain of Transient receptor potential cation channel subfamily M member 8 (Homo sapiens) (Q7Z2W7 whole entry, looked up): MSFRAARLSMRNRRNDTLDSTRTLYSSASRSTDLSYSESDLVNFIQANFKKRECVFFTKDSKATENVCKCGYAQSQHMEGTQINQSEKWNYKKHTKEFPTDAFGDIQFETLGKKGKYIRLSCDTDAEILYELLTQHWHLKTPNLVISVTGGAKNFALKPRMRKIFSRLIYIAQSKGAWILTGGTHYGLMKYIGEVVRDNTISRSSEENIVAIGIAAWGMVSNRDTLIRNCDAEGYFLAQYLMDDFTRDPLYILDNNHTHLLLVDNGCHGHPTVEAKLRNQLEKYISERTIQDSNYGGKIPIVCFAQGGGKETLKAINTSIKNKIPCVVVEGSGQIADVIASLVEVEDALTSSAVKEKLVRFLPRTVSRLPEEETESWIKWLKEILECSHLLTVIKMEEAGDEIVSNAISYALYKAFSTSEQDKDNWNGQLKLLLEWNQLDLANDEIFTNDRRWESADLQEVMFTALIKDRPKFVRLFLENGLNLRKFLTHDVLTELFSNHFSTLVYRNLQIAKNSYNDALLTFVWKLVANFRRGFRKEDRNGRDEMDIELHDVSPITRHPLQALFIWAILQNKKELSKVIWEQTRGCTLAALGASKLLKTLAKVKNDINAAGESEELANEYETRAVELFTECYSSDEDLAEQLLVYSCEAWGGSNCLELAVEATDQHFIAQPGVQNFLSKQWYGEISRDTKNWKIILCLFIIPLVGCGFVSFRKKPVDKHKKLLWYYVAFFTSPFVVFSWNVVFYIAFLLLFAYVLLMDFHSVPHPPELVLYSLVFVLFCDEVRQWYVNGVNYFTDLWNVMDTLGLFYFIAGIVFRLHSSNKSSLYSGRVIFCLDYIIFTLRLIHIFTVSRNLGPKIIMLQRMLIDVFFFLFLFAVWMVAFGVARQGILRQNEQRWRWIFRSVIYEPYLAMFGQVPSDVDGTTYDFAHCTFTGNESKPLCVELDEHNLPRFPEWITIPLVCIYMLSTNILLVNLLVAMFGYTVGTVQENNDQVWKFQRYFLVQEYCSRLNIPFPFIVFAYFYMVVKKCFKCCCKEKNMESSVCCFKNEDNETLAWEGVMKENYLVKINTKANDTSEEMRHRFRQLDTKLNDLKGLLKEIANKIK
Procedure, shortened: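 TRPM8-overexpressing Hek cells; calcium rise evoked by menthol (100 μM), test compounds at 10 μM; peak amplitude read out; mean ± SEM of 600 cells from 30 plates on four separate experimental days.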

[6] = molecular target: Transient receptor potential cation channel subfamily V member 1 (Homo sapiens) (UniProt Q8NER1); assay: Antagonist activity at TRPV1 (unknown origin) expressed in HEK cells assessed as inhibition of capsaicin-induced calcium increase at 10 uM by fura-2-based assay; format: cell-based
Chain of Transient receptor potential cation channel subfamily V member 1 (Homo sapiens) (Q8NER1 whole entry): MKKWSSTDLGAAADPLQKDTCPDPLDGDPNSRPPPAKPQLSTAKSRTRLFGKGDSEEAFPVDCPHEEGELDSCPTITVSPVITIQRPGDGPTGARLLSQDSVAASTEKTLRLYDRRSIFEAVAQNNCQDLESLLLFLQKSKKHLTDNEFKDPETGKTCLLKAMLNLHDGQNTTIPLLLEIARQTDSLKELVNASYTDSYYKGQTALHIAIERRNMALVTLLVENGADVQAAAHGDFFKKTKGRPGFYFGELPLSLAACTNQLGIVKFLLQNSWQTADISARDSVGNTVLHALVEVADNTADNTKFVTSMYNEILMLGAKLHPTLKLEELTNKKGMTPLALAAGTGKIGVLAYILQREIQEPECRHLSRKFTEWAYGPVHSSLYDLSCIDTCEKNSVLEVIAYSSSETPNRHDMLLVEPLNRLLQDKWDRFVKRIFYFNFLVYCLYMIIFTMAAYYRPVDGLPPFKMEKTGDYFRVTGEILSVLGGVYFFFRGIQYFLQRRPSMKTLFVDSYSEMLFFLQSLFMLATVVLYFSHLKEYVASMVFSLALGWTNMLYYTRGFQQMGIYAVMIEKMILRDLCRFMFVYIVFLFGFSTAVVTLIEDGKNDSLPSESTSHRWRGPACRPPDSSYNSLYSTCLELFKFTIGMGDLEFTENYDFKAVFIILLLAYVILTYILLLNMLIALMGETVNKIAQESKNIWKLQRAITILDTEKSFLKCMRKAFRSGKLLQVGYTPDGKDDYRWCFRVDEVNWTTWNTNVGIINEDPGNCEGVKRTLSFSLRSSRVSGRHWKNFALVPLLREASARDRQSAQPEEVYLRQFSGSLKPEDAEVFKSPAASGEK
Procedure, shortened: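 TRPV1-overexpressing Hek cells; calcium rise evoked by capsaicin (100 nM), test compounds at 10 μM; peak amplitude read out; mean ± SEM of 600 cells from 30 plates on four separate experimental days.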

[7] = molecular target: T1, Short transient receptor potential channel 1 & 3/Stromal interaction molecule 1/Calcium release-activated calcium channel protein 1 (Homo sapiens); assay: as §1, with “100” for “10”; format: cell-based
[8] = Metabolic stability in CD1 mouse plasma assessed as residual compound level at 50 uM after 30 mins by LC-UV analysis; format: ADME, cell-free; settings: read-out: Stability
Procedure, shortened: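 Compounds incubated in mouse plasma for 30 min; percentage of residual substrate determined.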

[9] = as §1, with “Induction” for “Modulation”, “store-operated calcium entry” for “TRPC1/TRPC3/STIM1/Orai1”, “human Jurkat” for “HEK”, “activity” for “activity at 10 uM”; format: cell-based
[10] = molecular target: T2, Stromal interaction molecule 1 & 2/Calcium release-activated calcium channel protein 1 (Mus musculus); assay: as §1, with “STIM1/STIM2/Orai1” for “TRPC1/TRPC3/STIM1/Orai1”, “mouse BV2” for “HEK”, “100” for “10”; format: cell-based
Jurkat [11] = assay: as §1, with “Induction” for “Modulation”, “store-operated calcium entry” for “TRPC1/TRPC3/STIM1/Orai1”, “human Jurkat” for “HEK”, “100” for “10”; format: cell-based
Jurkat [12] = assay: Induction of store-operated calcium entry in human Jurkat cells assessed as induction of store-operated calcium entry at 10 uM preincubated for 30 mins followed by tBhQ-mediated Ca2+ depletion and Ca2+ re-addition to extracellular solution measured for 800 secs by Fluo-4 AM-based fluorometric assay relative to control; format: cell-based
[13] = molecular target: T2, Stromal interaction molecule 1 & 2/Calcium release-activated calcium channel protein 1 (Mus musculus); assay: as §1, with “STIM1/STIM2/Orai1” for “TRPC1/TRPC3/STIM1/Orai1”, “mouse BV2” for “HEK”, “increase in slope” for “residual activity”, “3 to 100” for “10”; format: cell-based
[14] = molecular target: T1, Short transient receptor potential channel 1 & 3/Stromal interaction molecule 1/Calcium release-activated calcium channel protein 1 (Homo sapiens); assay: as §1, with “increase in AUC of calcium entry” for “residual activity”, “3 to 100” for “10”; format: cell-based
[15] = molecular target: T2, Stromal interaction molecule 1 & 2/Calcium release-activated calcium channel protein 1 (Mus musculus); assay: as §1, with “STIM1/STIM2/Orai1” for “TRPC1/TRPC3/STIM1/Orai1”, “mouse BV2” for “HEK”, “increase in AUC of calcium entry” for “residual activity”, “3 to 100” for “10”; format: cell-based
[16] = molecular target: T3, ORAI1/STIM1 (Homo sapiens) (UniProt Q96D31+Q13586); assay: Modulation of Orai1/STIM1 (unknown origin) expressed in HEK cells assessed as potentiation of store-operated calcium currents in presence of 20 mM BAPTA and 150 nM Ca2+ containing internal solution by patch clamp assay relative to control; format: cell-based
T3 sequence (Q13586 23-685 partner limits assumed): as the sequence (Q13586 23-685 partner limits assumed) above
T3 sequence (Q96D31 whole entry): as the sequence (Q96D31 whole entry) above

[17] = molecular target: T1, Short transient receptor potential channel 1 & 3/Stromal interaction molecule 1/Calcium release-activated calcium channel protein 1 (Homo sapiens); assay: as §1, with “increase in slope” for “residual activity”, “3 to 100” for “10”; format: cell-based
[18] = molecular target: T1, Short transient receptor potential channel 1 & 3/Stromal interaction molecule 1/Calcium release-activated calcium channel protein 1 (Homo sapiens); assay: as §1, with “increase in peak amplitude” for “residual activity”, “3 to 100” for “10”; format: cell-based
[19] = molecular target: T3, ORAI1/STIM1 (Homo sapiens); assay: Modulation of Orai1/STIM1 (unknown origin) expressed in HEK cells assessed as potentiation of store-operated calcium currents in presence of 20 mM BAPTA by patch clamp assay relative to control; format: cell-based
Procedure, shortened: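 Whole-cell ISOC recorded in Hek cells stably overexpressing Orai1 and transiently expressing STIM1; internal solution strongly buffered with 20 mM BAPTA; compound at 10 μM versus untreated control.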

[20] = system: voltage-gated calcium channel (Mus musculus); assay: Antagonist activity at voltage-gated calcium channels in C57/BL6 mouse cerebellar granule cells assessed as inhibition of KCl-induced voltage dependent calcium entry at 10 uM by fura-2-based assay
Jurkat [21] = assay: (§2) Induction of store-operated calcium entry in human Jurkat cells assessed as induction of store-operated calcium entry by measuring increase in slope at 3 to 100 uM preincubated for 30 mins followed by tBhQ-mediated Ca2+ depletion and Ca2+ re-addition to extracellular solution measured for 600 secs by Fluo-4 AM-based fluorometric assay relative to control; format: cell-based
[22] = molecular target: T1, Short transient receptor potential channel 1 & 3/Stromal interaction molecule 1/Calcium release-activated calcium channel protein 1 (Homo sapiens); assay: as §1, with “entry” for “entry by measuring residual activity”, “800” for “600”; format: cell-based
Homo sapiens = organism: Homo sapiens; assay: Modulation of Orai1/STIM1 (unknown origin) expressed in HEK cells assessed as potentiation of store-operated calcium currents by measuring reduction in time constant of channel activation in presence of 20 mM BAPTA and 150 nM Ca2+ containing internal solution by patch clamp assay relative to control; format: cell-based
Jurkat [23] = assay: as §2, with “AUC of calcium entry” for “slope”; format: cell-based
[24] = molecular target: T2, Stromal interaction molecule 1 & 2/Calcium release-activated calcium channel protein 1 (Mus musculus); assay: (§3) Modulation of STIM1/STIM2/Orai1 in mouse BV2 cells assessed as induction of store-operated calcium entry at 10 uM preincubated for 30 mins followed by tBhQ-mediated Ca2+ depletion and Ca2+ re-addition to extracellular solution measured for 800 secs by Fluo-4 AM-based fluorometric assay relative to control; format: cell-based
Procedure, shortened: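 Microplate Fluo-4 assay in mouse microglial BV-2 cells. Stores emptied with tBhQ (50 μM) in presence of compound (10 μM); extracellular Ca2+ re-added after 600 s and intracellular Ca2+ read fluorimetrically; SOCE expressed versus control.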

[25] = system: voltage-gated calcium channel (Mus musculus); assay: Antagonist activity at voltage-gated calcium channels in C57/BL6 mouse cerebellar granule cells assessed as inhibition of KCl-induced voltage dependent calcium entry at 10 uM by fura-2-based assay; remark: listed apart in the source
Jurkat [26] = assay: as §2, with “peak amplitude” for “slope”; format: cell-based
[27] = molecular target: T2, Stromal interaction molecule 1 & 2/Calcium release-activated calcium channel protein 1 (Mus musculus); assay: as §3, with “entry by measuring increase in peak amplitude” for “entry”, “3 to 100” for “10”, “600” for “800”; format: cell-based
[28] = Drug metabolism in CD1 mouse liver microsomes assessed as 1-(4-(4-(3-Carboxyphenyl)-1H-1,2,3-triazol-1-yl)phenyl)-5-(trifluoromethyl)-1H-pyrazole-4-carboxylic Acid metabolite formation at 50 uM after 60 mins by mass spectroscopic analysis; format: ADME, microsome
[29] = Drug metabolism in CD1 mouse liver microsomes assessed as ester group hydrolysis at 50 uM after 60 mins in presence of NADPH/UDPGA; format: ADME, microsome; settings: 1 h
[30] = molecular target: Short transient receptor potential channel 1 & 3/Stromal interaction molecule 1/Calcium release-activated calcium channel protein 1 (Homo sapiens, UniProt P48995+Q13507+Q13586+Q96D31); assay: as §1, with “activity” for “activity at 10 uM”; format: cell-based
[31] = Drug metabolism in CD1 mouse liver microsomes assessed as ester group hydrolysis at 50 uM after 60 mins in absence of NADPH/UDPGA; format: ADME, microsome; settings: 1 h
[32] = Metabolic stability in CD1 mouse liver S9 fraction assessed as residual compound level at 50 uM after 1 hr; format: ADME, subcellular; settings: read-out: Stability
Procedure, shortened: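 Hydrolytic stability measured in mouse liver S9 fraction; residual substrate quantified after 1 h incubation.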

| Compound | Activity [1] [%] | Activity (Jurkat [2]) [%] | Activity [3] [%] | viability at 10 µM [4] [%] | further results |
| --- | --- | --- | --- | --- | --- |
| CCOC(=O)c1cnn(-c2ccc(-c3cn(-c4ccc(C(=O)O)cc4)nn3)cc2)c1C(F)(F)F | 69.3 | 60.3 | 69.5 |  |  |
| CCOC(=O)c1cnn(-c2ccc(-n3cc(-c4cccc(C(=O)NO)c4)nn3)cc2)c1C(F)(F)F | 6.4 |  |  | 67.5 |  |
| CCOC(=O)c1cnn(-c2ccc(-n3cc(-c4cccc(N)c4)nn3)cc2)c1C(F)(F)F | 81.7 | 89.3 | 65.3 |  |  |
| CCOC(=O)c1cnn(-c2ccc(-c3cn(-c4cccc(C(=O)O)c4)nn3)cc2)c1C(F)(F)F | 30 | 36.3 | 56.7 |  |  |
| O=C(O)c1cccc(-c2cn(-c3ccc(-n4nc(C(F)(F)F)cc4C(F)(F)F)cc3)nn2)c1 | 53 | 61.7 | 61.3 |  |  |
| CCOC(=O)c1cnn(-c2ccc(-n3cc(-c4ccc(O)c(OC)c4)nn3)cc2)c1C(F)(F)F | 43.2 | 21.6 | 65 |  |  |
| CCOC(=O)c1cnn(-c2ccc(NC(=O)C(Cl)=C(Cl)Cl)cc2)c1C(F)(F)F | 8.9 | 6.1 | 40.7 | 28.6 | inhibition [5]: inactive; inhibition [6]: inactive; residual activity [7]: < 100%; remaining at 0.5 h, 50 µM [8]: 20.4%; IC50 [9]: 0.3 µM; residual activity [10]: < 100%; residual activity (Jurkat [11]): < 100% |
| CCOC(=O)c1cnn(-c2ccc(-c3cn(-c4cccc(N)c4)nn3)cc2)c1C(F)(F)F | 73.2 | 85.4 | 61.3 |  |  |
| O=C(O)c1cccc(-c2cn(-c3ccc(-n4ncc(C(=O)OCc5ccccc5)c4C(F)(F)F)cc3)nn2)c1 | 10.5 |  |  | 82.2 |  |
| CCOC(=O)c1cnn(-c2ccc(-n3cc(-c4ccc(C(=O)O)cc4)nn3)cc2)c1C(F)(F)F | 52.1 | 67.7 | 59.9 |  |  |
| CCOC(=O)c1cnn(-c2ccc(-c3cn(-c4ccc(Cl)cc4)nn3)cc2)c1C(F)(F)F | 142 | 197 | 153 |  | Activity (Jurkat [12]): inactive; Activity [13]: Active; Activity [14]: Active; Activity [15]: Active; inhibition [5]: inactive; Activity [16]: inactive; inhibition [6]: inactive; Activity [17]: Active; Activity [18]: Active; Activity [19]: Active; inhibition [20]: inactive; Activity (Jurkat [21]): Active; Activity [22]: inactive; Activity (Homo sapiens): Active; Activity (Jurkat [23]): Active; Activity [24]: inactive; inhibition [25]: inactive; Activity (Jurkat [26]): Active; Activity [27]: Active |
| COC(=O)c1cnn(-c2ccc(-n3cc(-c4cccc(C(=O)O)c4)nn3)cc2)c1C(F)(F)F | 7.9 |  |  | 69.2 | remaining at 0.5 h, 50 µM [8]: 6.5% |
| CC(C)OC(=O)c1cnn(-c2ccc(-n3cc(-c4cccc(C(=O)O)c4)nn3)cc2)c1C(F)(F)F | 3.5 |  |  | 87.2 | Drug metabolism [28]: Metabolite_Notdetected; inhibition [5]: inactive; inhibition [6]: inactive; remaining at 0.5 h, 50 µM [8]: 87.7%; inhibition [20]: inactive; Drug metabolism [29]: Metabolite_Detected; IC50 [30]: 3.1 µM; Drug metabolism [31]: Metabolite_Detected; inhibition [25]: inactive; remaining at 1 h, 50 µM [32]: 81.3% |
| CCOC(=O)c1cnn(-c2ccc(-c3cn(CCCC(=O)O)nn3)cc2)c1C(F)(F)F | 95.5 | 80.9 | 69.9 |  |  |
| CCOC(=O)c1cnn(-c2ccc(-c3cn(-c4ccncc4F)nn3)cc2)c1C(F)(F)F | 81.4 | 67.1 | 62.3 |  |  |
| O=C(Nc1ccc(-n2nc(C(F)(F)F)cc2C(F)(F)F)cc1)c1ccncc1F | 10.3 |  |  | 70.3 | inhibition [5]: Active; inhibition [6]: Active; IC50 [30]: 0.3 µM |
| CCOC(=O)c1cnn(-c2ccc(NC(=O)c3cccc(C(=O)O)c3)cc2)c1C(F)(F)F | 63.5 |  |  | 65.9 |  |
